Assay results as given in PMC4843813 (ACS chemical biology, 2015).

Tests used:
human red blood cells [1] = experiment: micro-RNA mir-16 release from red blood cells; format: cell-based; details: pH 5.4; 5 μM peptide, human RBCs, 37 °C, mir-16 by stem-loop qPCR on supernatant
human red blood cells [2] = experiment: ATP release from red blood cells; format: cell-based; details: 5 μM peptide, human RBCs, 37 °C, ATPLite kit on supernatant
[3] = Size-exclusion chromatography, association state in aqueous buffer; format: physicochemical; details: for apparent molecular weight, SEC: 150 mM NaCl, Superdex 75, 25 °C, 100 μM peptide
[4] = Sedimentation equilibrium analytical ultracentrifugation in aqueous buffer; format: physicochemical; details: for apparent MW, AUC single-species fit: 150 mM NaCl, 25 °C, 35-50 krpm, global fit; for apparent MW, AUC single-species fit / aggregation state (apparent MW/peptide MW), AUC / –log(Kdissociation), monomer–hexamer equilibrium, AUC: 100 μM peptide; for –log(Kdissociation), monomer–hexamer equilibrium, AUC: error = SD of fit
[5] = AUC self-association in C-14 betaine micelles; format: physicochemical; details: 8 mM C-14 betaine, pH 7.4 and 5.5, peptide/betaine 1:50, 1:100, 1:200
Method in brief: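 Sedimentation equilibrium run at 25 °C at 35, 40, 45 and 50 krpm. Test compound was dissolved in C-14 betaine micelles in 150 mM NaCl and 50 mM sodium phosphate. D2O was added to match micelle density: 17% at pH 7.4 and 22% at pH 5.5. Data were fitted by single-species and monomer–trimer equilibrium models.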

[6] = Circular dichroism thermal denaturation; format: physicochemical; details: for [PSPF-EKG] at 50% folded and 300 K: calculated from the CD fit; for Tm of thermal denaturation by CD: reference concentration 4 μM

Substance | % miRNA at 5 μM, RBC lysis assay (human red blood cells [1]) | % ATP at 5 μM, RBC lysis assay (human red blood cells [2]; pH 5.4) | % ATP at 5 μM, RBC lysis assay (human red blood cells [2]; pH 7.5) | also measured
WSELAQG LSELAQG LSELAQG LSELAQG [PSPF-EQG] | 2.64 % relative to Triton X-100 controls | 9.52 % relative to Triton X-100 controls | 3.36 % relative to Triton X-100 controls | –
WSELAKG LSELAKG LSELAKG LSELAKG [PSPF-EKG] | – | 27.3 % relative to Triton X-100 controls | 3.38 % relative to Triton X-100 controls | apparent molecular weight, SEC ([3]; pH 5.5, 50 mM MES): 15 000 Da; apparent molecular weight, SEC ([3]; pH 7.4, 50 mM Tris): 19 000 Da; increase of free energy of the helical bundle as pH decreases from 7.4 to 5.5 ([4]; AUC): 0.7 kcal/mol peptide; association state n suggested by AUC single-species fitting ([4]; pH 5.5): 6; apparent MW, AUC single-species fit ([4]; pH 5.5, 50 mM MES): 16 000 Da; aggregation state (apparent MW/peptide MW), AUC ([4]; pH 5.5): 5.5; –log(Kdissociation), monomer–hexamer equilibrium, AUC ([4]; pH 5.5): 24.8 ± 0.1; association state n suggested by AUC single-species fitting ([4]; pH 7.4): 6; apparent MW, AUC single-species fit ([4]; pH 7.4, 50 mM Tris): 18 000 Da; aggregation state (apparent MW/peptide MW), AUC ([4]; pH 7.4): 6.2; –log(Kdissociation), monomer–hexamer equilibrium, AUC ([4]; pH 7.4): 28.0 ± 0.4; self-association in detergent micelles [5]: weakly associates in detergent micelles; decrease of Tm from pH 7.4 to pH 5.5 ([6]; CD thermal denaturation): 5.6 K; [PSPF-EKG] at 50% folded and 300 K ([6]; pH 5.5): 0.31 µM; Tm of thermal denaturation by CD ([6]; pH 5.5): 333.4 ± 0.1 K; [PSPF-EKG] at 50% folded and 300 K ([6]; pH 7.4): 0.14 µM; Tm of thermal denaturation by CD ([6]; pH 7.4): 339.0 ± 0.1 K
WSDLAQA LSDLAQA LSDLAQA LSDLAQA [PSPF-DQA] | – | – | 3.81 % relative to Triton X-100 controls | –
WSDLAQG LSDLAQG LSDLAQG LSDLAQG [PSPF-DQG] | 0.16 % relative to Triton X-100 controls | 8.61 % relative to Triton X-100 controls | 3.21 % relative to Triton X-100 controls | –
WSHLAKG LSHLAKG LSHLAKG LSHLAKG [PSPF-HKG] | 0.44 % relative to Triton X-100 controls | – | 32.1 % relative to Triton X-100 controls | –
WSHLAQG LSHLAQG LSHLAQG LSHLAQG [PSPF-HQG] | 0.64 % relative to Triton X-100 controls | – | 5.69 % relative to Triton X-100 controls | –
WSHLAQA LSHLAQA LSHLAQA LSHLAQA [PSPF-HQA] | 1.43 % relative to Triton X-100 controls | – | 6.17 % relative to Triton X-100 controls | –
WSELAKA LSELAKA LSELAKA LSELAKA [PSPF-EKA] | 0.21 % relative to Triton X-100 controls | 3.66 % relative to Triton X-100 controls | 2.02 % relative to Triton X-100 controls | –
WSDLAKG LSDLAKG LSDLAKG LSDLAKG [PSPF-DKG] | 7.47 % relative to Triton X-100 controls | 24.1 % relative to Triton X-100 controls | 7.54 % relative to Triton X-100 controls | aggregation state n (apparent MW fold over single peptide MW), SEC ([3]; pH 5.5): only a poorly defined peak; apparent MW, AUC single-species fit ([4]; pH 5.5, 50 mM MES): 24 000 Da; association state n suggested by AUC single-species fitting ([4]; pH 7.4): 6; apparent MW, AUC single-species fit ([4]; pH 7.4, 50 mM Tris): 17 000 Da; aggregation state (apparent MW/peptide MW), AUC ([4]; pH 7.4): 6.0; –log(Kdissociation), monomer–hexamer equilibrium, AUC ([4]; pH 7.4): 28.7 ± 0.4
WSELAQA LSELAQA LSELAQA LSELAQA [PSPF-EQA] | 0.02 % relative to Triton X-100 controls | 3.61 % relative to Triton X-100 controls | 3.69 % relative to Triton X-100 controls | –
WSDLAKA LSDLAKA LSDLAKA LSDLAKA [PSPF-DKA] | 0.79 % relative to Triton X-100 controls | 5.79 % relative to Triton X-100 controls | 4.64 % relative to Triton X-100 controls | –
WSHLAKA LSHLAKA LSHLAKA LSHLAKA [PSPF-HKA] | 0.02 % relative to Triton X-100 controls | 5.7 % relative to Triton X-100 controls | 0.93 % relative to Triton X-100 controls | –
